# Measurements reported in ChEMBL document CHEMBL3044531, “Quantitative structure-antifungal activity relationships of some benzohydrazides against Botrytis cinerea” (2007).
# Tests used:
# Format in all cases: functional
# Details in all cases: 144 h
# [1] = tested on: Botrytis cinerea; test: Antifungal activity against Botryotinia fuckeliana assessed as radial growth inhibition at 100 ug/mL measured after 6 days
# Method in brief: (§1)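 Radial growth inhibition of B. cinerea on glucose-malt-peptone agar (61 g/L, pH 6.5-7.0) in 9 cm dishes. Compound in acetone added to the medium at final 50-200 μg/mL, with equal acetone in the controls. A 5 mm mycelial disc from an actively growing culture was placed centrally. Growth was followed for 6 days; % inhibition from mean colony diameter versus untreated control. Triplicate, repeated at least three times.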
# [2] = tested on: Botrytis cinerea; test: Antifungal activity against Botryotinia fuckeliana assessed as radial growth inhibition at 50 ug/mL measured after 6 days; method in brief: as §1
# [3] = tested on: Botrytis cinerea; test: Antifungal activity against Botryotinia fuckeliana assessed as radial growth inhibition at 200 ug/mL measured after 6 days; method in brief: as §1
Structure (SMILES),inhibition at 100 µg/mL [1] [%],inhibition at 50 µg/mL [2] [%],inhibition at 200 µg/mL [3] [%]
O=C(NN1CCCCC1)c1ccccc1Cl,40,36,57
COc1ccccc1C(=O)NN1CCCCC1,47,38,51
"CN(C)NC(=O)c1ccccc1 [N',N'-DIMETHYLBENZOHYDRAZIDE]",45,24,51
CN(C)NC(=O)c1ccccc1Cl,0,0,33
O=C(NN(Cc1ccccc1)Cc1ccccc1)c1ccccc1I,50,27,82
CN(C)NC(=O)c1ccccc1F,22,12,32
O=C(NN1CCCCC1)c1ccccc1I,42,33,46
O=C(NN1CCCCC1)c1ccccc1F,51,46,51
O=C(NN1Cc2ccccc2C1)c1ccccc1F,50,42,91
"O=C(NN(Cc1ccccc1)Cc1ccccc1)c1ccccc1 [N',N'-DIBENZYLBENZOHYDRAZIDE]",42,10,44
Cc1ccccc1C(=O)NN(Cc1ccccc1)Cc1ccccc1,55,48,88
O=C(NN(Cc1ccccc1)Cc1ccccc1)c1ccccc1Cl,42,31,86
CN(C)NC(=O)c1ccccc1I,28,19,33
O=C(NN1CCCCC1)c1ccccc1 [N-PIPERIDINOBENZAMIDE],43,37,45
